Reference: ChEMBL document CHEMBL3632599, “2-((Benzimidazol-2-yl)thio)-1-arylethan-1-ones: Synthesis, crystal study and cancer stem cells CD133 targeting potential” (Eur J Med Chem, 2015)
Active and inactive are the calls of the source. The calls are words filed in the database; no cut-off is given here.

Tests used:
[1] = system: HT-29; test: Cytotoxicity against human HT-29 cells assessed as growth inhibition after 48 hrs by WST-1 assay; assay type: functional, cell-based; conditions: HT-29, 48 h
Method in brief: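 HT-29 human colon cancer cells kept in RPMI 1640 with 10% FBS, penicillin, streptomycin and 2 mmol/L L-glutamine. Seeded at 0.4*10⁴/well, left overnight, then medium replaced with fresh medium holding the test concentrations for 48 h. WST-1 added, 4 h at 37 °C, formazan read at 450 nm. IC₅₀ taken relative to untreated controls; mean ± SD of three separate experiments.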

[2] = system: HT-29; test: Inhibition of cell surface expression of CD133 in human HT-29 cells at 10 uM by flow cytometric analysis relative to control; assay type: functional
Method in brief: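 HT-29 cells exposed to compound at 10 µM, then harvested, washed and stained with APC-conjugated anti-CD133 monoclonal antibody. Analysed by flow cytometry (BD LSR II), with debris and cell clusters excluded by forward- and side-scatter gating. Reported as % inhibition of […] relative to untreated cells; mean ± SD of three separate experiments.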

| Structure (SMILES) | IC50 [1] | inhibition at 10 µM [2] | inhibition [2] |
| --- | --- | --- | --- |
| O=C(CSc1nc2ccccc2[nH]1)c1cccs1 | 23.9 µM | 55.6% | – |
| O=C(CSc1nc2ccccc2[nH]1)c1ccccc1 | 38.5 µM | – | inactive |
| COc1ccc(C(=O)CSc2nc3ccccc3[nH]2)cc1OC | 19.1 µM | 52.6% | – |
| O=c1[nH]cc(F)c(=O)[nH]1 [FLUOROURACIL] | 15.8 µM | – | – |
| Cc1ccc(C(=O)CSc2nc3ccccc3[nH]2)cc1 | 34.5 µM | 40% | – |
| COc1ccc(C(=O)CSc2nc3ccccc3[nH]2)c(OC)c1OC | 18.8 µM | 50.1% | – |
| O=C(CSc1nc2ccccc2[nH]1)c1ccc(O)cc1 | 19.2 µM | – | inactive |
| COc1ccccc1C(=O)CSc1nc2ccccc2[nH]1 | 36.1 µM | 34.9% | – |
| O=C(CSc1nc2ccccc2[nH]1)c1ccc(Br)cc1 | 43 µM | – | inactive |
| O=C(CSc1nc2ccccc2[nH]1)c1ccc2c(c1)OCO2 | 36.8 µM | 51.2% | – |
| CCOc1ccc(C(=O)CSc2nc3ccccc3[nH]2)cc1 | > 100 µM | 55.1% | – |
| O=C(CSc1nc2ccccc2[nH]1)c1ccco1 | 24.6 µM | 56.8% | – |
| O=C(CSc1nc2ccccc2[nH]1)c1ccc([N+](=O)[O-])cc1 | 57 µM | – | inactive |
| COc1ccc(C(=O)CSc2nc3ccccc3[nH]2)cc1O | 33 µM | 49.7% | – |
| COc1ccc(C(=O)CSc2nc3ccccc3[nH]2)cc1 | 25.2 µM | 52.5% | – |
| O=C(CSc1nc2ccccc2[nH]1)c1ccc(F)cc1 | 78.7 µM | – | inactive |
